# Reference: PubChem BioAssay
# Unmarked numbers belong to inactive results. Results filed as inconclusive are left out. Activity calls are given as the source filed them.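 How the source made its calls, unless noted: active means inhibition over a set limit, the all-compound mean plus 3 SD, in both replicate runs; inconclusive means over that limit in just one replicate run; inactive means at or under that limit in both runs.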
# What was measured:
# [1] = OD615 S. cerevisiae growth inhibition, permissive medium, pilot counter-assay, permissive growth control for S. cerevisiae lifespan shortening project (AID 705;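 active means growth inhibition above 25% in both replicates, a cutoff set 3 SD above the mean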); conditions: OD615, 24 h, at 10 µM, hits give high values
# Summary of the method: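 System: Engineered DeaD yeast | Buffer or medium: SC raffinose/galactose permissive medium | Incubation: Cells pre-grown 4 h, then 24 h compound exposure, 30 °C humidified | Measured by: Absorbance (optical density) at 615 nm | Read-out: Reduction in yeast growth (OD615)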
# [2] = Restrictive medium S. cerevisiae growth inhibition, OD615, pilot screen of yeast lifespan reduction project, restrictive growth control (AID 706;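 active means growth inhibition above a set limit, 3 SD over mean compound inhibition, in both replicates, cut at about 43% in these data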;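 further: modified DeaD lifespan yeast strain shifted to restrictive glucose medium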); conditions: OD615, 48 h, at 10 µM, hits give high values
# Summary of the method: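 Material: modified S. cerevisiae; Medium: glucose-based CSMM-D restrictive medium; Compound dosing: one concentration, 10 µM final, 0.25% DMSO; Incubation: 48 h compound exposure at 30 °C; Measured by: OD615.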
# [3] = viability gain of MRP-1-high H69AR cells under doxorubicin, pilot screen, MRP-1 activator project, CellTiter-Glo, duplicate (AID 807;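 active means viability increase at or above a cutoff of the median across tested compounds plus 3 SD, cut at about 8.5% in these data, passing the limit was not always enough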;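 further: compound pretreatment 18-22 h then 72 h combined with doxorubicin; 0% = doxorubicin alone and 100% = vehicle without doxorubicin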); conditions: H69AR viability with doxorubicin, CellTiter-Glo luminescence; at 10 µM; hits give high values
# [4] = growth suppression of beta-catenin knockout HCT116, pilot screen, human colon tumor cells (AID 823;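 active means cell viability at or below a set limit in both duplicate runs, the limit being the all-compound median minus 4 SD, cut at about 23% in these data, passing the limit was not always enough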;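 further: 0% = wells killed by 20 µM Hyamine and 100% = untreated DMSO cell wells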); conditions: CellTiter-Glo, 60 h, at 10 µM, hits give low values
# [5] = growth suppression of PTEN-deleted HCT116, pilot screen, cell-based, HCT116 clonal line, CellTiter-Glo (AID 824;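 active means viability at or below 27.92% in each of two runs, the all-compound median minus 4 SD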;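 further: 0% = 20 µM Hyamine control and 100% = vehicle cell control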); conditions: 60 h, at 10 µM, hits give low values
# [6] = inhibitors of the yeast RAM network, pilot screen, dse1pr::URA3 reporter, 5-FOA selection (AID 869);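 further: 0% = DMSO wells with no growth and 100% = 10 µM 1-NA-PP1 with full growth; RAM network block rescues cells from 5-FOA so hits raise OD615 growth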; conditions: S. cerevisiae dse1pr::URA3 5-FOA growth, OD615, 2 d; at 10 µM; hits give high values; strain carries analog-sensitive mutant Cbk1 kinase
# [7] = RAM signaling pathway blockade in yeast – S. cerevisiae, Pdr1DBD-CYC8 efflux-inhibited sensitized strain, primary screen (AID 1298;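 active means RAM network inhibition above 8.4% in each of two replicates, 3 SD over the compound average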;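 further: 0% = DMSO untreated cells without growth and 100% = 10 µM 1-NA-PP1 full growth; higher means more yeast growth rescued from 5-FOA killing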); conditions: S. cerevisiae cbk1-as DSE1-URA3 strain, 5-FOA growth OD615, 2 d; at 50 µM; hits give high values
SMILES,growth inhibition [1] [%],growth inhibition [2] [%],viability increase [3] [%],viability [4],viability [5],inhibition [6] [%],RAM network inhibition [7] [%]
O=C(CN(Cc1ccc(F)cc1)S(=O)(=O)c1ccccc1)N1CCCCC1,-9.46,-3.51,-2.51,97.3%,89.8%,0.975,4.25
Cc1cc(N2C(=O)C3CC=CCC3C2=O)cc(C)c1Br (configuration not stated),-3.4,-11.6,-1.05,95.5%,95.2%,2.22,6.44
Cc1cc(NC(=O)c2ccccc2)sc1C,-5.22,3.02,-3.69,70.7%,70%,-1.59,-1.89
COc1ccccc1-c1nnc(SCC(=O)Nc2ccc(Cl)cc2Cl)o1,-2.08,9.34,2.61,97.4%,91.1%,1.71,8.66
CC(=O)c1ccc(-n2nncc2C(C)(C)C)cc1,-3.02,-2.67,-0.85,98.6%,99.5%,1.47,0.78
O=C(NC1CCN(Cc2ccccc2)CC1)C1CCN(c2nnc(-n3cccc3)s2)CC1,3.62,-0.61,-2.59,82.2%,79.3%,0.53,2.35
CC(C)(C)n1nc2c(c1NC(=O)Cc1cccs1)CSC2,-8.2,12.2,-1.56,93.8%,92.4%,0.95,0.94
Cn1c(C(=O)NCCCN2CCCC2=O)cc2c(=O)n(C)c3ccccc3c21,-6.28,-1.63,-4.16,108%,94.4%,1.69,0.06
COC(=O)C(C)Sc1ccc2nnc(-c3cccc(F)c3)n2n1 (configuration not stated),8.96,14.9,-3.98,94.7%,87.4%,2.51,0.15
COC(=O)c1ccc(Nc2cc(C)nc3nc(C)nn23)cc1,-10.5,-4.57,-2.65,97.3%,94.6%,1.67,0.77
CCOc1ccc(N(CC(=O)Nc2cccc(F)c2)S(=O)(=O)c2c(C)noc2C)cc1,-3.51,-8.12,-5.24,66.5%,56.2%,3.33,5.5
O=C(CSc1nnc(-c2ccccc2Cl)o1)N1CCCCC1,-8.71,7.85,1.04,95.1%,97.6%,0.32,0.36
O=C1c2ccccc2C(=O)N1Cc1nc2ccccc2c(=O)n1CCCn1ccnc1,-3.57,0.74,-1.98,96.3%,101%,0.915,4.3
CC1CC(C)(C)Nc2ccc(OC(=O)c3ccco3)cc21 (configuration not stated),7.66,5.69,-7.85,1.57% (active),1.59% (active),0.51,3.36
CCOC(=O)c1cc(-c2ccc(C)cc2)n(CC(=O)NCc2ccco2)c1C,12.1,-7.09,-5.81,74.6%,77.5%,3.1,5.82
CC(=O)c1sc(NC(=O)c2ccco2)nc1-c1ccccc1,-6.58,6.05,-1.39,103%,87.7%,1.87,1.69
O=C(c1ccccc1)c1cccc(NC(=O)c2ccco2)c1,-8.52,-5.33,-3.35,92.5%,96.3%,-0.895,-0.72
CCN1c2ccccc2NC2N=C(OC)C(c3ccccc3)C21 (configuration not stated),-38.2,7.12,-8.25,3.31% (active),2.97% (active),2.47,3.8

SMILES,growth inhibition [1] [%],growth inhibition [2] [%],viability increase [3] [%],viability [4],viability [5],inhibition [6] [%],RAM network inhibition [7] [%]
Cc1cccc(N2CCN(C(=O)C3CCCN(S(=O)(=O)c4cccc5cccnc45)C3)CC2)c1C (configuration not stated),-6.73,12.1,-4.58,30.5%,35.8%,1.32,1
O=C(Oc1ccccc1)c1cccc(N2C(=O)CCC2=O)c1,-1.76,0.85,-1.06,105%,105%,1.27,1.74
O=C(Nc1ccc(Br)cc1F)c1ccc2c(c1)N(Cc1ccccc1)C(=O)CS2=O (configuration not stated),-7.48,1.12,-0.49,81.1%,67.8%,2.64,2.84
OCCOCCn1c(-c2ccccc2)nc(=S)c2c1CCCC2,-3.65,14.6,-0.07,102%,106%,0.73,6.53
CC(CNC(=O)C1CCCCC1)NC(=O)C1CCCCC1 (configuration not stated),-7.69,-6.86,0.64,89.6%,92.5%,0.08,4
COc1ccc(NC(=O)CN(c2cc(C)cc(C)c2)S(=O)(=O)c2c(C)noc2C)cc1,-19.1,-14.2,-2.45,95.2%,101%,0.19,2.39
CCOc1ccc(N(CC(=O)N2CC=C(c3ccccc3)CC2)S(=O)(=O)c2c(C)noc2C)cc1,-3.46,-23.9,-3.95,71.1%,64.9%,1.11,0.32
NC(=O)c1cc(N2C(=O)C3CC=CCC3C2=O)ccc1N1CCCCC1 (configuration not stated),-21.2,-3.95,0.16,93.1%,92.4%,1.98,4.2
CC(=O)Nc1ccc(NC(=O)CCC(=O)NCCO)cc1,-10.7,-16.7,-0.28,90.8%,92.8%,0.825,5.19
CCOC(=O)N1CCC(NC(=O)c2csc3c2CCCC3)CC1,-3.1,-14.7,-2.82,95.2%,93.6%,1.29,3.9
Cc1ccc(Cn2nnc3c(=O)n(Cc4ccccc4C)cnc32)cc1,1.6,-5.54,-2.98,92.7%,82.3%,1.68,8.59
CC(CC1C(C#N)=C(N)OC2=C1C(=O)CCC2)c1ccccc1 (configuration not stated),-23.1,-13.3,-1.89,98.6%,99.3%,0.91,5.88
Cc1ccc(-n2nc(C)c3c(C)c(CCC(=O)NCc4ccco4)c(C)nc32)cc1,-15,-9.24,-3.52,84.7%,75.5%,0.985,4.13
Cn1cccc1Cc1nnc(SCC(=O)NC2CCCCC2)n1-c1ccc(F)cc1,1.67,-4.1,-1.86,95.4%,96.7%,1.08,4.28
CCc1nn(CC(=O)NCCCN2CCCC2=O)c(=O)c2cc3sccc3n12,-8.81,-16.4,-2.31,112%,108%,1.91,0.36
COc1ccc(N2Cc3cccc(C(=O)NC(C)CCc4ccco4)c3C2=O)cc1 (configuration not stated),-3.44,-3.73,3.67,95.3%,95.3%,1.92,7.29
Cc1cc(N2CCN(C(=O)c3ccco3)CC2)n2nc(C)nc2n1,-6.63,5.6,-3.61,95.5%,98.2%,0.95,-0.63
Cc1c(C(=O)NCc2ccc3c(c2)OCO3)oc2ccc(S(=O)(=O)N3CCC(C)CC3)cc12,-11.5,-16.7,0.73,74.7%,73%,2.39,11.2
